Here are results for three compounds from paper PMC6045484 (ACS Omega, 2018).

Converted amounts (≈) assume the structure as drawn.

One series concerns SA (ATCC29213). Description: in vitro antibacterial activity. The following applies: Staphylococcus aureus; for IC50: ATCC29213, read-out: IC50 (concentration that affords 50% growth inhibition), SA; for MBC: ATCC29213, read-out: MBC (minimum bactericidal concentration), SA; for MIC: ATCC29213, read-out: MIC, SA. It counts as cell-based. The gist of the method:
(§1)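 Test compound serially diluted in 20% DMSO/saline and plated in duplicate, up to 20 μg/mL. Inoculum in cation-adjusted Mueller–Hinton broth, pH 7.3, set by OD630 to 5 × 10^5 CFU/mL. Incubated 16–20 h at 35 °C; 530 nm read before and after. IC50 is 50% growth inhibition; MIC is no detectable growth. MBC from clear wells subcultured on agar. Ciprofloxacin control.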

Series [1] relates to SK-MEL, KB, BT-549, SK-OV-3, VERO and LLC-PK1 cells. As to the kind of experiment: cytotoxicity, neutral red uptake assay. The following applies: highest test concentration 4760 ng/mL. Type of series: cell-based, mammalian. The gist of the method:
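Cells seeded at 25 000/well and allowed 24 h to reach confluence. Test compound was then added and incubated 48 h. Viable cells were counted by a modified neutral red uptake method. The panel was four human cancer lines and two noncancerous mammalian kidney lines. Doxorubicin served as positive control and DMSO as negative control.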

Series [2] has as its system L. donovani promastigotes. Description: in vitro antileishmanial activity, alamarBlue assay. Type of series: cell-based, Leishmania donovani. The conditions noted are these: Leishmania donovani, 48 h; for IC50: read-out: L. donovani IC50, promastigotes, 48 h; for IC90: read-out: L. donovani IC90, promastigotes, 48 h. A general note: The colour change of resazurin is a common sign of viable cells or microbes.

Another series concerns P. falciparum (D6). Description: in vitro antimalarial activity, plasmodial LDH. Type of series: cell-based, Plasmodium falciparum. The following applies: Plasmodium falciparum, D6, 72 h, read-out: P. falciparum (D6) IC50.
The test system of a further series is C. neoformans ATCC90113. As to the kind of experiment: in vitro antifungal activity. Type of series: cell-based, Cryptococcus neoformans. The following applies: Cryptococcus neoformans; for IC50: ATCC90113, read-out: C. neoformans IC50; for MFC: ATCC90113, read-out: C. neoformans MFC; for MIC: ATCC90113, read-out: C. neoformans MIC. The gist of the method:
(§2)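 Modified NCCLS broth method in Sabouraud dextrose. Inoculum set by OD630 to 1.5 × 10^3 CFU/mL. Test compound serially diluted in 20% DMSO/saline, duplicate wells, up to 20 μg/mL. Incubated 70–74 h at 35 °C; 530 nm read before and after. IC50 is 50% growth inhibition; MIC is no detectable growth. MFC from clear wells subcultured on agar. Amphotericin B control.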

The test system of another series is A. fumigatus ATCC 90906. Description: in vitro antifungal activity. Type of series: cell-based, Aspergillus fumigatus. The conditions noted are these: Aspergillus fumigatus; for IC50: ATCC90906, read-out: A. fumigatus IC50; for MFC: ATCC90906, read-out: A. fumigatus MFC; for MIC: ATCC90906, read-out: A. fumigatus MIC. The gist of the method:
as §2

For another series, the system named is C. albicans ATCC90028. As to the kind of experiment: in vitro antifungal activity. It counts as cell-based, Candida albicans. The following applies: Candida albicans; for IC50: ATCC90028, read-out: C. albicans IC50; for MFC: ATCC90028, read-out: C. albicans MFC; for MIC: ATCC90028, read-out: C. albicans MIC. The gist of the method:
as §2

Another series relates to P. falciparum (W2). As to the kind of experiment: in vitro antimalarial activity, plasmodial LDH. Type of series: cell-based, Plasmodium falciparum. The following applies: Plasmodium falciparum, W2, 72 h, read-out: P. falciparum (W2) IC50, CQ-resistant W2 strain, 72 h. The gist of the method: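 P. falciparum-infected erythrocytes (2% parasitemia, 2% hematocrit) in RPMI 1640 with 10% human serum and 60 μg/mL amikacin. Exposed to test compound dilutions for 72 h at 37 °C under 90% N2/5% O2/5% CO2. LDH measured with Malstat reagent (30 min, room temperature), then NBT/PES for 1 h in the dark, stopped with 5% acetic acid, read at 650 nm. IC50 from dose-response curves.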

A further series relates to MRSA (ATCC33591). As to the kind of experiment: in vitro antibacterial activity. It counts as cell-based, methicillin-resistant Staphylococcus aureus. The following applies: Staphylococcus aureus, ATCC33591|MRSA, read-out: MIC, MRSA. The gist of the method:
as §1

Series [3] relates to M. intracellulare (ATCC23068). Description: in vitro antibacterial activity, modified alamarBlue procedure. It counts as cell-based, Mycobacterium intracellulare. The following applies: Mycobacterium intracellulare; for IC50: ATCC23068, read-out: IC50 (concentration that affords 50% growth inhibition), M. intracellulare; for MBC: ATCC23068, read-out: MBC (minimum bactericidal concentration), M. intracellulare; for MIC: ATCC23068, read-out: MIC, M. intracellulare. The gist of the method: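 Modified alamarBlue microplate method. Test compound serially diluted in 20% DMSO/saline, duplicate wells, up to 20 μg/mL. Inoculum 2.0 × 10^6 CFU/mL in Middlebrook 7H9 with OADC, pH 7.3, containing 5% alamarBlue. Incubated 70–74 h at 37 °C, 10% CO2; fluorescence 544ex/590em read before and after. MIC: no blue-to-pink change. MBC by subculturing blue wells on agar. Ciprofloxacin control.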

For `CCCCCCOc1c(OC)cc(NC(C)CCCNC(=O)C(N)CCSC)c2nc(C(C)(C)C)ccc12` (stereo not drawn) [compound 102, 2-Amino-N-(4-(2-tert-butyl-5-(hexyloxy)-6-methoxyquinolin-8-ylamino)pentyl)-4-(methylthio)butanamide], the IC50 in the series on SA (ATCC29213) is 5.03 mg/L (≈ 9.2 µM); in [2], 5.9 mg/L (≈ 10.8 µM); with P. falciparum (D6), 2.8 mg/L (≈ 5.12 µM); in the series on C. neoformans ATCC90113, greater than 20 mg/L; in the series on A. fumigatus ATCC 90906, greater than 20 mg/L; in the series on C. albicans ATCC90028 it was greater than 20 mg/L. The IC50 in the series with P. falciparum (W2) is 2.8 mg/L (≈ 5.12 µM); in series [3] it was 11.2 mg/L (≈ 20.4 µM). Further, the MBC (in the series on SA (ATCC29213); in [3]) was 20 mg/L (≈ 36.6 µM) throughout. For the same compound, the minimal inhibitory concentration (MIC) in the series on SA (ATCC29213) was 10 mg/L (≈ 18.3 µM); in the series with C. neoformans ATCC90113, greater than 20 mg/L; in the series with A. fumigatus ATCC 90906, greater than 20 mg/L; with C. albicans ATCC90028, greater than 20 mg/L; with MRSA (ATCC33591), 20 mg/L (≈ 36.6 µM); in series [3], 20 mg/L (≈ 36.6 µM). For the same compound, the “cytotoxicity CTX” value in series [1] is recorded as “NC (NC, not cytotoxic up to 4760 ng/mL (4.76 μg/mL))”. In addition, the IC90 in series [2] stood at 22 mg/L (≈ 40.2 µM). Further, the MFC in the series with C. neoformans ATCC90113, with A. fumigatus ATCC 90906 and in the series on C. albicans ATCC90028 was greater than 20 mg/L throughout.

For the compound `CCCCCCOc1c(OC)cc(NC(C)CCCNC(=O)C(N)C(C)CC)c2nc(C(C)(C)C)ccc12` (stereo not drawn) [compound 104, 2-Amino-N-(4-(2-tert-butyl-5-(hexyloxy)-6-methoxyquinolin-8-ylamino)pentyl)-3-methylpentanamide], the IC50 in the series with SA (ATCC29213) was 13.2 mg/L (≈ 24.9 µM); in series [2], 16 mg/L (≈ 30.3 µM); with P. falciparum (D6), 4.76 mg/L (≈ 9 µM); in the series on C. neoformans ATCC90113, greater than 20 mg/L; in the series with A. fumigatus ATCC 90906, greater than 20 mg/L; with C. albicans ATCC90028, greater than 20 mg/L. For the same compound, the IC50 in the series on P. falciparum (W2) is 4 mg/L (≈ 7.56 µM); in series [3] it was greater than 20 mg/L. For the same compound, the MBC (in the series with SA (ATCC29213); in series [3]) was greater than 20 mg/L each time. In addition, the MIC (with SA (ATCC29213); in the series with C. neoformans ATCC90113; in the series on A. fumigatus ATCC 90906; in the series on C. albicans ATCC90028; with MRSA (ATCC33591); in series [3]) was greater than 20 mg/L each time. Also, the “cytotoxicity CTX” value in [1] was “NC (NC, not cytotoxic up to 4760 ng/mL (4.76 μg/mL))”. Moreover, in [2], the IC90 is 30 mg/L (≈ 56.7 µM). The MFC in the series on C. neoformans ATCC90113, in the series with A. fumigatus ATCC 90906 and in the series with C. albicans ATCC90028 was greater than 20 mg/L each time.

Take `CCCCCCOc1c(OC)cc(NC(C)CCCNC(=O)C(N)Cc2cnc[nH]2)c2nc(C(C)(C)C)ccc12` (stereo not drawn) [compound 105, 2-Amino-N-(4-(2-tert-butyl-5-(hexyloxy)-6-methoxyquinolin-8-ylamino)pentyl)-3-(1H-imidazole-5-yl)propanamide]: the IC50 in the series with SA (ATCC29213) was 2.79 mg/L (≈ 5.05 µM); in series [2], 3.5 mg/L (≈ 6.33 µM); in the series on P. falciparum (D6), 2.4 mg/L (≈ 4.34 µM); in the series on C. neoformans ATCC90113 it was greater than 20 mg/L; in the series on A. fumigatus ATCC 90906, greater than 20 mg/L; with C. albicans ATCC90028, 19.4 mg/L (≈ 35.1 µM). Moreover, the IC50 came out at 1.7 mg/L (≈ 3.08 µM) in the series with P. falciparum (W2) and 5.94 mg/L (≈ 10.7 µM) in [3]. The MBC (in the series with SA (ATCC29213); in series [3]) was 10 mg/L (≈ 18.1 µM) in each case. The MIC is 5 mg/L (≈ 9.05 µM) in the series with SA (ATCC29213); greater than 20 mg/L with C. neoformans ATCC90113; greater than 20 mg/L in the series with A. fumigatus ATCC 90906; greater than 20 mg/L in the series with C. albicans ATCC90028; 10 mg/L (≈ 18.1 µM) in the series with MRSA (ATCC33591); 10 mg/L (≈ 18.1 µM) in series [3]. Also, the “cytotoxicity CTX” value in [1] is “NC (NC, not cytotoxic up to 4760 ng/mL (4.76 μg/mL))”. The IC90 in series [2] was 7 mg/L (≈ 12.7 µM). The MFC with C. neoformans ATCC90113, with A. fumigatus ATCC 90906 and in the series with C. albicans ATCC90028 was greater than 20 mg/L throughout.

A word on the MIC: it is the lowest concentration found to suppress growth. As a reminder, the IC90 is the concentration at which the effect reaches the 90% level. Broadly, the MFC is the lowest tested concentration that kills the fungus rather than only halting it.
